According to ChEMBL document CHEMBL4033643, “Synthesis and in vitro antitumour activity of crassalactone D, its stereoisomers and novel cinnamic ester derivatives” (Eur J Med Chem, 2017):
Calls of active or inactive are those of the source. The rule behind the calls is not given here.

Key:
K562 [1] = test: Induction of apoptosis in human K562 cells assessed as total necrotic cells by Annexin V-FITC/propidium iodide staining based flow cytometry (reference value: 0.23%); type: functional
K562 [2] = test: Induction of apoptosis in human K562 cells assessed as decrease in Bcl-2 expression level by Western blot analysis; type: functional, cell-based
Procedure, shortened: (§1)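 Western blot of treated K562 cells for Bcl-2, Bax, activated caspase 3 and cleaved PARP (85 kDa fragment). Blots developed by ECL, with band expression quantified by densitometry against an untreated control sample.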

K562 [3] = test: Induction of apoptosis in human K562 cells assessed as total viable cells by Annexin V-FITC/propidium iodide staining based flow cytometry (reference value: 92.45%); type: functional
HeLa = test: Cytotoxicity against human HeLa cells assessed as reduction in cell viability after 72 hrs by MTT assay; type: functional, cell-based
K562 [4] = test: Cell cycle arrest in human K562 cells assessed as total cell levels at S phase at IC50 after 72 hrs by propidium iodide staining based flow cytometry (reference value: 36.49%); type: functional
A549 = test: Cytotoxicity against human A549 cells assessed as reduction in cell viability after 72 hrs by MTT assay; type: functional, cell-based; details: A549, 72 h
Jurkat = test: Cytotoxicity against human Jurkat cells assessed as reduction in cell viability after 72 hrs by MTT assay; type: functional, cell-based
K562 [5] = test: Cell cycle arrest in human K562 cells assessed as accumulation at G2/M phase at IC50 after 72 hrs by propidium iodide staining based flow cytometry (reference value: 19.01%); type: functional
K562 [6] = test: Induction of apoptosis in human K562 cells assessed as increase in Bax expression level by Western blot analysis; type: functional, cell-based; procedure, shortened: as §1
K562 [7] = test: Cell cycle arrest in human K562 cells assessed as accumulation at sub G1 phase at IC50 after 72 hrs by propidium iodide staining based flow cytometry (reference value: 1.48%); type: functional
K562 [8] = test: Cytotoxicity against human K562 cells assessed as reduction in cell viability after 72 hrs by MTT assay; type: functional, cell-based; details: K562, 72 h
K562 [9] = test: Induction of apoptosis in human K562 cells assessed as increase in caspase 3 expression level by Western blot analysis; type: functional, cell-based; procedure, shortened: as §1
Raji = test: Cytotoxicity against human Raji cells assessed as reduction in cell viability after 72 hrs by MTT assay; type: functional, cell-based
K562 [10] = test: Induction of apoptosis in human K562 cells assessed as specific apoptosis by Annexin V-FITC/propidium iodide staining based flow cytometry; type: functional; set-up: concentration or dose not given beside the values
K562 [11] = test: Induction of apoptosis in human K562 cells assessed as gated necrotic cells by Annexin V-FITC/propidium iodide staining based flow cytometry (reference value: 0.24%); type: functional
K562 [12] = test: Induction of apoptosis in human K562 cells assessed as gated early apoptotic cells by Annexin V-FITC/propidium iodide staining based flow cytometry (reference value: 3.18%); type: functional
K562 [13] = test: Induction of apoptosis in human K562 cells assessed as gated viable cells by Annexin V-FITC/propidium iodide staining based flow cytometry (reference value: 95.78%); type: functional
MRC5 = test: Cytotoxicity against human MRC5 cells assessed as reduction in cell viability after 72 hrs by MTT assay; type: cell-based; details: MRC5, 72 h
K562 [14] = test: Induction of apoptosis in human K562 cells assessed as total early apoptotic cells by Annexin V-FITC/propidium iodide staining based flow cytometry (reference value: 3.07%); type: functional
K562 [15] = test: Cell cycle arrest in human K562 cells assessed as total cell levels at G0/G1 phase at IC50 after 72 hrs by propidium iodide staining based flow cytometry (reference value: 39.97%); type: functional
MCF7 = test: Cytotoxicity against human MCF7 cells assessed as reduction in cell viability after 72 hrs by MTT assay; type: functional, cell-based; details: MCF7, 72 h
K562 [16] = test: Induction of apoptosis in human K562 cells assessed as total late apoptotic cells by Annexin V-FITC/propidium iodide staining based flow cytometry (reference value: 0.77%); type: functional
K562 [17] = test: Induction of apoptosis in human K562 cells assessed as increase in cleaved PARP expression level by Western blot analysis; type: functional, cell-based; procedure, shortened: as §1
K562 [18] = test: Cell cycle arrest in human K562 cells assessed as total cell levels at G2/M phase at IC50 after 72 hrs by propidium iodide staining based flow cytometry (reference value: 14.31%); type: functional
K562 [19] = test: Cell cycle arrest in human K562 cells assessed as total cell levels at M4 phase at IC50 after 72 hrs by propidium iodide staining based flow cytometry (reference value: 0.50%); type: functional
HL-60 = test: Cytotoxicity against human HL60 cells assessed as reduction in cell viability after 72 hrs by MTT assay; type: functional, cell-based; details: HL-60, 72 h
K562 [20] = test: Cell cycle arrest in human K562 cells assessed as accumulation at G0/G1 phase at IC50 after 72 hrs by propidium iodide staining based flow cytometry (reference value: 38.48%); type: functional
MDA-MB-231 = test: Cytotoxicity against human MDA-MB-231 cells assessed as reduction in cell viability after 72 hrs by MTT assay; type: functional, cell-based; details: MDA-MB-231, 72 h
K562 [21] = test: Cell cycle arrest in human K562 cells assessed as accumulation at S phase at IC50 after 72 hrs by propidium iodide staining based flow cytometry (reference value: 41.03%); type: functional
K562 [22] = test: Induction of apoptosis in human K562 cells assessed as gated late apoptotic cells by Annexin V-FITC/propidium iodide staining based flow cytometry (reference value: 0.88%); type: functional
K562 [23] = test: Induction of apoptosis in human K562 cells assessed as specific necrosis by Annexin V-FITC/propidium iodide staining based flow cytometry; type: functional; set-up: concentration or dose not given beside the values

`O=C1C=C[C@]2(C[C@H](OC(=O)/C=C/c3ccc([N+](=O)[O-])cc3)[C@@H](c3ccccc3)O2)O1` was tested, and the Activity (K562 [1]) was 0.71%, the Activity (K562 [2]) was “inactive” and the Activity (K562 [3]) was 92.65%. For the same compound, the IC50 (HeLa) was 2.22 µM, the Activity (K562 [4]) was 25.39% and the IC50 (A549) was 45.4 µM. For the same compound, the IC50 (Jurkat) was 31.2 µM, the Activity (K562 [5]) was 21.66% and the Activity (K562 [6]) was “Active”. For the same compound, the Activity (K562 [7]) was 2.13%, the IC50 (K562 [8]) was 5.64 µM and the Activity (K562 [9]) was “inactive”. It also gave an IC50 (Raji) greater than 100 µM, an Activity (K562 [10]) of 0.75% and an Activity (K562 [11]) of 0.72%. For the same compound, the Activity (K562 [12]) was 3.86%, the Activity (K562 [13]) was 94.55% and the IC50 (MRC5) was greater than 100 µM. It also gave an Activity (K562 [14]) of 3.78%, an Activity (K562 [15]) of 43.62% and an IC50 (MCF7) of 8.58 µM. For the same compound, the Activity (K562 [16]) was 0.85%, the Activity (K562 [17]) was “inactive” and the Activity (K562 [18]) was 20.35%. It also gave an Activity (K562 [19]) of 1.93%, an IC50 (HL-60) of 2.24 µM and an Activity (K562 [20]) of 48.17%. For the same compound, the IC50 (MDA-MB-231) was greater than 100 µM, the Activity (K562 [21]) was 28.04% and the Activity (K562 [22]) was 0.87%. The Activity (K562 [23]) was 3.4%.
`O=C1C=C[C@@]2(C[C@H](OC(=O)/C=C/c3ccc(F)cc3)[C@H](c3ccccc3)O2)O1` was tested, and the Activity (K562 [1]) was 1.57%, the Activity (K562 [2]) was “Active” and the Activity (K562 [3]) was 70.05%. For the same compound, the IC50 (HeLa) was 8.45 µM, the Activity (K562 [4]) was 28.54% and the IC50 (A549) was 1.17 µM. The IC50 (Jurkat) was 4.63 µM, the Activity (K562 [5]) was 28.66% and the Activity (K562 [6]) was “inactive”. For the same compound, the Activity (K562 [7]) was 3.99%, the IC50 (K562 [8]) was 5.36 µM and the Activity (K562 [9]) was “Active”. The IC50 (Raji) was 5.37 µM, the Activity (K562 [10]) was 18.71% and the Activity (K562 [11]) was 2.81%. For the same compound, the Activity (K562 [12]) was 20.44%, the Activity (K562 [13]) was 75.24% and the IC50 (MRC5) was greater than 100 µM. For the same compound, the Activity (K562 [14]) was 10%, the Activity (K562 [15]) was 34.22% and the IC50 (MCF7) was 2.31 µM. The Activity (K562 [16]) was 0.75%, the Activity (K562 [17]) was “Active” and the Activity (K562 [18]) was 26.5%. For the same compound, the Activity (K562 [19]) was 3.69%, the IC50 (HL-60) was 1.02 µM and the Activity (K562 [20]) was 37.01%. It also gave an IC50 (MDA-MB-231) of 7.54 µM, an Activity (K562 [21]) of 30.34% and an Activity (K562 [22]) of 1.51%. It also gave an Activity (K562 [23]) of 1.22%.
For `O=C1C=C[C@@]2(C[C@H](OC(=O)/C=C/c3ccccc3)[C@@H](c3ccccc3)O2)O1`, the Activity (K562 [1]) was 0.02%, the Activity (K562 [2]) was “Active” and the Activity (K562 [3]) was 2.12%. The IC50 (HeLa) was 0.58 µM, the Activity (K562 [4]) was 13.85% and the IC50 (A549) was 28.1 µM. For the same compound, the IC50 (Jurkat) was 87.6 µM, the Activity (K562 [5]) was 5.34% and the Activity (K562 [6]) was “Active”. It also gave an Activity (K562 [7]) of 56.93%, an IC50 (K562 [8]) of 20.5 µM and an IC50 (Raji) of 2.38 µM. For the same compound, the Activity (K562 [10]) was 86.01%, the Activity (K562 [11]) was 0.03% and the Activity (K562 [12]) was 82.46%. For the same compound, the Activity (K562 [13]) was 12.84%, the IC50 (MRC5) was greater than 100 µM and the Activity (K562 [14]) was 68.98%. For the same compound, the Activity (K562 [15]) was 21.87%, the IC50 (MCF7) was 0.58 µM and the Activity (K562 [16]) was 3.48%. For the same compound, the Activity (K562 [18]) was 5.03%, the Activity (K562 [19]) was 54.83% and the IC50 (HL-60) was 5.61 µM. It also gave an Activity (K562 [20]) of 23.1%, an IC50 (MDA-MB-231) of 3.45 µM and an Activity (K562 [21]) of 14.63%. The Activity (K562 [22]) was 4.67% and the Activity (K562 [23]) was 4.12%.
